According to ChEMBL document CHEMBL3045750, “New class of algicidal compounds and fungicidal activities derived from a chromene amide of Amyris texana” (2010):
Calls of active or inactive are those of the source. The rule behind the calls is not given here.

Experiments:
Colletotrichum fragariae = experiment: Antifungal activity against Colletotrichum fragariae by TLC bioautography; type: functional, organism-based
Agrostis stolonifera = experiment: Phytotoxic activity against Agrostis stolonifera var. Penncross at 0.1 to 1000 uM; type: functional, organism-based
How it was run: (§1)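 Germination phytotoxicity assay on lettuce (Lactuca sativa cv. Iceberg, dicot) and bent grass (Agrostis stolonifera cv. Pencross, monocot), with compounds tested across 0.1-1000 μM. Inhibition was scored visually on a 1-5 scale, where 1 is no inhibition and 5 is complete inhibition of germination.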

Lactuca sativa = experiment: Phytotoxic activity against Lettuce cv. Iceberg (lettuce) at 0.1 to 1000 uM; type: functional, organism-based; how it was run: as §1
Botrytis cinerea [1] = experiment: Fungicidal activity against Botryotinia fuckeliana assessed as growth inhibition at 100 uM after 72 hr by microbioassay; type: functional; settings: read-out: GI
How it was run: (§2)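 Botrytis cinerea tested in a 96-well dose-response microbioassay alongside other fungal strains, after compounds were first screened by TLC bioautography against C. fragariae. Three concentrations were used (1.0, 10.0, 100.0 μM), with captan as positive standard. Growth inhibition was read 72 h after treatment.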

Cucumis sativus = experiment: Phytotoxic activity against Cucumis sativus (cucumber) cotyledon disks assessed as electrolyte leakage; type: functional, organism-based
Botrytis cinerea [2] = experiment: Fungicidal activity against Botryotinia fuckeliana assessed as growth inhibition at 10 to 100 uM after 72 hr by microbioassay; type: functional, organism-based; how it was run: as §2

| Structure (SMILES) | Activity (Colletotrichum fragariae) | Activity (Agrostis stolonifera) | Activity (Lactuca sativa) | inhibition of growth at 100 µM (Botrytis cinerea [1]) | Activity (Cucumis sativus) | growth inhibition (GI) (Botrytis cinerea [2]) |
| --- | --- | --- | --- | --- | --- | --- |
| COc1cc(CCO)cc2c1OC(C)(C)C=C2 | Active |  |  |  |  |  |
| CC(C)NCc1ccc2c(c1)OC(C)(C)C=C2 | inactive | inactive | inactive |  |  |  |
| CC(C)NCCCc1ccc2c(c1)C=CC(C)(C)O2 | inactive | inactive | inactive |  |  |  |
| C#CC(C)(C)Oc1ccc(CCC(=O)OC)cc1 | Active |  |  |  |  |  |
| CC1(C)C=Cc2cc(CCO)ccc2O1 | Active | inactive | inactive | > 50% | inactive |  |
| CC(C)NCCc1ccc2c(c1)C=CC(C)(C)O2 | inactive | inactive | inactive |  | inactive |  |
| COc1cc(CCNC(C)C)cc2c1OC(C)(C)C=C2 | inactive | inactive | inactive |  |  |  |
| C#CC(C)(C)Oc1cccc(C(=O)OC)c1 | Active |  |  |  |  |  |
| COC(=O)CCc1ccc(O)cc1 | Active |  |  |  |  |  |
| CC1(C)C=Cc2cc(CCN)ccc2O1 | inactive | inactive | inactive |  |  |  |
| CC1(C)C=Cc2cc(CCCO)ccc2O1 | Active |  |  | > 50% |  |  |
| COC(=O)c1ccc2c(c1)OC(C)(C)C=C2 | Active |  |  | > 50% |  |  |
| CC(C)NCc1cccc2c1C=CC(C)(C)O2 | inactive | inactive | inactive |  |  |  |
| CC1(C)C=Cc2c(CO)cccc2O1 | Active |  |  |  |  |  |
| COC(=O)c1ccc2c(c1)C=CC(C)(C)O2 | Active |  |  | > 50% |  |  |
| COC(=O)Cc1ccc2c(c1)C=CC(C)(C)O2 | Active | inactive | inactive | 30% |  |  |
| COC(=O)CCc1ccc2c(c1)C=CC(C)(C)O2 | Active |  |  |  |  |  |
| CCOC(=O)Cc1cc2c(c(OC)c1)OC(C)(C)C=C2 | Active |  |  |  |  |  |
| O=C1C2CC=CCC2C(=O)N1SC(Cl)(Cl)Cl (stereo unspecified) |  |  |  |  |  | Active |
| C#CC(C)(C)Oc1ccc(C(=O)OC)cc1 | Active |  |  |  |  |  |
| CC1(C)C=Cc2ccc(CO)cc2O1 | Active |  |  | > 50% |  |  |
| CC1(C)C=Cc2cc(CO)ccc2O1 [EULATACHROMENE] | Active |  |  | 30% | inactive |  |
| C#CC(C)(C)Oc1ccc(CC(=O)OC)cc1 | Active |  |  |  |  |  |
| CC(C)CC(=O)N(C)CCc1ccc2c(c1)C=CC(C)(C)O2 |  | inactive | inactive | 80% |  |  |
| COC(=O)c1cccc2c1C=CC(C)(C)O2 | Active |  |  | > 50% |  |  |
| CC(C)NCc1ccc2c(c1)C=CC(C)(C)O2 | inactive | inactive | inactive |  |  |  |
| CNCCc1ccc2c(c1)C=CC(C)(C)O2 | inactive | inactive | inactive |  |  |  |
| C#CC(C)(C)Oc1ccc(CC(=O)OCC)cc1OC | Active |  |  |  |  |  |
